Reference: ChEMBL document CHEMBL4017514, “Discovery of Novel Macrocyclic Hedgehog Pathway Inhibitors Acting by Suppressing the Gli-Mediated Transcription” (J Med Chem, 2017)
The source made the active and inactive calls. The calls are words filed in the database; no cut-off is given here.

Columns and labels:
Mus musculus [1] = species on record: Mus musculus; test: Inhibition of hedgehog signaling pathway in mouse C3H10T1/2 cells assessed as downregulation of Shh-induced ptch1 mRNA expression levels at 300 nM after 36 hrs by RT-qPCR analysis; type: cell-based
Procedure, shortened: (§1)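 NIH-3T3 or C3H10T1/2 cells treated as indicated for 36 h, then collected for RT-qPCR of Gli1 and ptch1 mRNA. Data given as mean ± SD.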

Mus musculus [2] = species on record: Mus musculus; test: Inhibition of hedgehog signaling pathway in mouse Light2 cells harboring Smo W535L mutant after 36 hrs by Gli luciferase activity; type: cell-based
Procedure, shortened: (§2)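 Light II cells (NIH-3T3 stably carrying Gli-responsive firefly luciferase and Renilla vector) transfected with wild-type, D473H or W535L Smo plasmid. Exposed to compound for 36 h, then dual luciferase assay with firefly/Renilla normalization. IC50 derived and given as mean ± SD.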

Mus musculus [3] = species on record: Mus musculus; test: Inhibition of hedgehog signaling pathway in mouse NIH/3T3 cells assessed as downregulation of Shh-induced Gli1 mRNA expression levels at 300 nM after 36 hrs by RT-qPCR analysis; type: cell-based; procedure, shortened: as §1
Mus musculus [4] = test: Downregulation of Gli1 mRNA expression level in athymic nude mouse implanted with mouse Ptch+/- p53-/- medulloblastoma cells at 25 to 50 mg/kg, ip bid for 15 consecutive days measured after 4 hrs of last dosage by RT-qPCR analysis; type: functional, organism-based
Procedure, shortened: (§3)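 Same allograft model (n = 5), dosed ip twice daily for 15 days in 0.5% methylcellulose/0.2% Tween-80 suspension. Tumors harvested 4 h after the last dose. Gli1 and ptch1 mRNA quantified by RT-qPCR. Data given as mean ± SD.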

Mus musculus [5] = species on record: Mus musculus; test: Inhibition of hedgehog signaling pathway in mouse Light2 cells in Shh conditioned medium at 1 uM by Gli-luciferase reporter gene assay relative to control; type: cell-based
[6] = target: Bromodomain-containing protein 4 (Homo sapiens) (UniProt O60885); test: Inhibition of BRD4 (unknown origin) at 10 uM
Mus musculus [7] = species on record: Mus musculus; test: Inhibition of hedgehog signaling pathway in mouse NIH/3T3 cells assessed as reduction in edogenous expression of Gli2 protein by immunoblot analysis; type: cell-based
Procedure, shortened: (§4)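 NIH-3T3 cells cultured in 10% FBS were exposed to compound at various concentrations for 24 h. Endogenous Gli1 and Gli2 detected by Western blot.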

Medulloblastoma cell = test: Antiproliferative activity against mouse Ptch+/- p53-/- medulloblastoma cells assessed as reduction in cell proliferation after 72 hrs by MTS assay; type: functional, cell-based
Procedure, shortened: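 Tumor cells obtained from ptch+/−;p53−/− medulloblastoma allografts by mechanical mincing and collagenase digestion. Cultured in Neurobasal A with B-27, EGF 20 ng/mL, bFGF 20 ng/mL, nonessential amino acids and N-acetylcysteine 60 μg/mL. Exposed to compounds for 72 h, then proliferation read by MTS assay. Data given as mean ± SD.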

Mus musculus [8] = species on record: Mus musculus; test: Inhibition of hedgehog signaling pathway in mouse Ptch+/- p53-/- medulloblastoma cells assessed as reduction in GLI1 mRNA expression at 3 uM by RT-qPCR analysis
Procedure, shortened: (§5)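 ptch+/−;p53−/− medulloblastoma cells kept in Neurobasal A/B-27 medium with EGF and bFGF, then treated. Gli1 and ptch1 mRNA measured by RT-qPCR. Data given as mean ± SD.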

Mus musculus [9] = species on record: Mus musculus; test: Inhibition of hedgehog signaling pathway in mouse NIH/3T3 cells hoarboring Gli1 plasmid assessed as reduction in ectopic expression of Gli1 protein at 50 to 1000 nM by immunoblot analysis; type: cell-based
Mus musculus [10] = species on record: Mus musculus; test: Inhibition of hedgehog signaling pathway in mouse NIH/3T3 cells assessed as downregulation of Shh-induced ptch1 mRNA expression levels at 300 nM after 36 hrs by RT-qPCR analysis; type: cell-based; procedure, shortened: as §1
Mus musculus [11] = test: Downregulation of ptch1 mRNA expression level in athymic nude mouse implanted with mouse Ptch+/- p53-/- medulloblastoma cells at 25 to 50 mg/kg, ip bid for 15 consecutive days measured after 4 hrs of last dosage by RT-qPCR analysis; type: functional, organism-based; procedure, shortened: as §3
Mus musculus [12] = species on record: Mus musculus; test: Inhibition of hedgehog signaling pathway in mouse NIH/3T3 cells harboring sufu shRNA assessed as downregulation of ptch1 mRNA expression at 300 nM by RT-qPCR analysis; type: cell-based
Mus musculus [13] = species on record: Mus musculus; test: Inhibition of hedgehog signaling pathway in mouse NIH/3T3 cells harboring sufu shRNA assessed as downregulation of Gli1 mRNA expression at 300 nM by RT-qPCR analysis; type: cell-based
Mus musculus [14] = species on record: Mus musculus; test: Inhibition of hedgehog signaling pathway in mouse Shh Light2 cells harboring Gli1 plasmid assessed as reduction in Gli1-mediated transcriptional activity by luciferase reporter gene assay; type: cell-based
Mus musculus [15] = species on record: Mus musculus; test: Inhibition of hedgehog signaling pathway in mouse Light2 cells in Shh conditioned medium by Gli-luciferase reporter gene assay; type: cell-based
Procedure, shortened: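 Light II cells (NIH-3T3 stably transfected with Gli-responsive firefly luciferase and Renilla expression vector) stimulated with ShhN conditioned medium. This medium was collected from ShhN-transfected HEK293 cells kept in 0.1% FBS. Firefly luciferase normalized to Renilla. IC50 given as mean ± SD (nM) from three separate experiments.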

Mus musculus [16] = species on record: Mus musculus; test: Inhibition of hedgehog signaling pathway in mouse NIH/3T3 cells hoarboring Gli2 plasmid assessed as reduction in ectopic expression of Gli2 protein at 50 to 1000 nM by immunoblot analysis; type: cell-based
Mus musculus [17] = species on record: Mus musculus; test: Inhibition of hedgehog signaling pathway in mouse NIH/3T3 cells assessed as reduction in edogenous expression of Gli1 protein by immunoblot analysis; type: cell-based; procedure, shortened: as §4
Mus musculus [18] = species on record: Mus musculus; test: Inhibition of hedgehog signaling pathway in mouse Ptch+/- p53-/- medulloblastoma cells assessed as reduction in ptch1 mRNA expression at 3 uM by RT-qPCR analysis; procedure, shortened: as §5
Mus musculus [19] = species on record: Mus musculus; test: Inhibition of hedgehog signaling pathway in mouse Light2 cells harboring wild type Smo after 36 hrs by Gli luciferase activity; type: cell-based; procedure, shortened: as §2
Mus musculus [20] = species on record: Mus musculus; test: Inhibition of hedgehog signaling pathway in mouse Shh Light2 cells harboring Gli2 plasmid assessed as reduction in Gli2-mediated transcriptional activity by luciferase reporter gene assay; type: cell-based

## COc1ccc(CN2C[C@@H]3CN(S(=O)(=O)c4ccc(Cl)cc4)CC[C@@H]3Oc3c(NC(=O)C4CC4)cccc3C2=O)cc1 (racemic)
Mus musculus [1]
  inhibition: Active
Mus musculus [2]
  inhibition: Dose-dependent effect
Mus musculus [3]
  inhibition: Active
Mus musculus [4]
  Activity: Active
Mus musculus [5]
  inhibition: 97%
[6]
  inhibition: inactive
Mus musculus [7]
  inhibition: Dose-dependent effect
Medulloblastoma cell
  Activity: Dose-dependent effect
Mus musculus [8]
  inhibition: Active
Mus musculus [9]
  inhibition: Active
Mus musculus [10]
  inhibition: Active
Mus musculus [11]
  Activity: Active
Mus musculus [12]
  inhibition: Active
Mus musculus [13]
  inhibition: Active
Mus musculus [14]
  inhibition: Dose-dependent effect
Mus musculus [15]
  inhibition: Dose-dependent effect
Mus musculus [16]
  inhibition: Active
Mus musculus [17]
  inhibition: Dose-dependent effect
Mus musculus [18]
  inhibition: Active
Mus musculus [19]
  inhibition: Dose-dependent effect
Mus musculus [20]
  inhibition: Dose-dependent effect
